Laboratory results from ChEMBL document CHEMBL4261548, “Mitochondria-targeted betulinic and ursolic acid derivatives: synthesis and anticancer activity” (Medchemcomm, 2017).
Calls of active or inactive are those of the source. The calls are words filed in the database; no cut-off is given here.

Key:
HCT-116 [1] = experiment: Induction of apoptosis in human HCT116 cells assessed as release of cytochrome C from mitochondria at 3.5 uM by SDS/PAGE analysis; type: functional, cell-based
How it was run: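 HCT116 cells at about 1 × 10^6 per 100 μl were permeabilized with 0.01% digitonin in 150 mM KCl, 1 mM MgCl2, 0.2 mM EGTA and 5 mM Tris for 10 min at room temperature. Supernatant (cytosol) and pellet (mitochondria) were separated by centrifugation. Cytochrome c in each fraction was detected by 15% SDS-PAGE and western blot.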

Splenocyte = experiment: Cytotoxicity against BALB/c mouse splenocytes assessed as decrease in cell viability by trypan blue test; type: cell-based
[2] = Cytotoxicity against human Tet21N cells assessed as decrease in cell viability by trypan blue test; type: functional, cell-based
MCF7 = experiment: Cytotoxicity against human MCF7 cells assessed as decrease in cell viability by trypan blue test; type: functional, cell-based
Homo sapiens [3] = species on record: Homo sapiens; experiment: Induction of apoptosis in human Tet21N cells assessed as caspase-3 cleavage using DEVD-AMC as substrate by fluorescence assay; type: functional, cell-based
HCT-116 [4] = experiment: Inhibition of mitochondrial respiration in human HCT116 cells after 24 hrs in presence of oligomycin/CCCP/rotenone/antimycin; type: functional, cell-based
How it was run: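 About 15 000 HCT116 cells per well adhered overnight and were treated for 24 h. They were then held 1 h at 37 °C without CO2 in unbuffered DMEM (5 mM glucose, 2 mM glutamine, pH 7.4). Oxygen consumption was measured by Seahorse XF-96: basal, then sequential oligomycin, CCCP, and rotenone plus antimycin A. Data were normalized to total protein per well.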

HCT-116 [5] = experiment: Induction of apoptosis in human HCT116 cells assessed as caspase-3 cleavage using DEVD-AMC as substrate by fluorescence assay; type: functional, cell-based
HCT-116 [6] = experiment: Cell cycle arrest in human HCT116 cells assessed as accumulation at sub-G1 phase by propidium iodide staining-based flow cytometric method (reference value: 0.8%); type: functional
Homo sapiens [7] = species on record: Homo sapiens; experiment: Induction of apoptosis in human Tet21N cells assessed as PARP cleavage at 5 to 15 uM by Western blot analysis; type: functional, cell-based
How it was run: (§1)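 Whole-cell lysates in lysis buffer with protease inhibitors, 10 min room temperature; insoluble material cleared at 13 000 rpm, 20 min, 4 °C; equal protein loaded for SDS-PAGE and blotted; membranes blocked 1 h in 5% non-fat milk; PARP cleavage detected by ECL. HCT116 and RKO in DMEM, SK-N-BE(2) and Tet21N in RPMI 1640 with 10% FCS; Tet21N medium also hygromycin 100 μg ml–1 and geneticin 200 μg ml–1.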

RKO = experiment: Induction of apoptosis in human RKO cells assessed as PARP cleavage at 50 uM by Western blot analysis; type: functional, cell-based; how it was run: as §1
Homo sapiens [8] = species on record: Homo sapiens; experiment: Induction of apoptosis in human SK-N-BE(2) cells assessed as PARP cleavage at 50 uM by Western blot analysis; type: functional, cell-based; how it was run: as §1
HCT-116 [9] = experiment: Inhibition of mitochondrial respiration in human HCT116 cells at 1 to 2 uM after 24 hrs in presence of oligomycin/CCCP/rotenone/antimycin; type: functional, cell-based
How it was run: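 About 15 000 cells per well adhered overnight, then treated 24 h. Washed and held 1 h at 37 °C without CO2 in unbuffered DMEM (5 mM glucose, 2 mM glutamine, pH 7.4). Seahorse XF-96 oxygen consumption read: basal, then oligomycin (proton leak), CCCP (spare capacity), rotenone plus antimycin A (non-mitochondrial). Normalized to total protein per well.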

HCT-116 [10] = experiment: Induction of apoptosis in human HCT116 cells assessed as PARP cleavage at 20 uM by Western blot analysis; type: functional, cell-based; how it was run: as §1

| Structure (SMILES) | Activity (HCT-116 [1]) | IC50 (Splenocyte) [nM] | IC50 ([2]; Homo sapiens) [nM] | IC50 (MCF7; Homo sapiens, MCF7) [nM] | further results |
| --- | --- | --- | --- | --- | --- |
| C=C(C)[C@@H]1CC[C@]2(C(=O)OCCOCCOCC[P+](c3ccccc3)(c3ccccc3)c3ccccc3)CC[C@]3(C)[C@H](CC[C@@H]4[C@@]5(C)CC[C@H](OC(=O)C(Cl)Cl)C(C)(C)[C@@H]5CC[C@]43C)[C@@H]12 | Active | 660 | 950 | 2310 |  |
| C[C@H]1[C@H](C)CC[C@]2(C(=O)OCCOCCOCC[P+](c3ccccc3)(c3ccccc3)c3ccccc3)CC[C@]3(C)C(=CC[C@@H]4[C@@]5(C)CC[C@H](OC(=O)C(Cl)Cl)C(C)(C)[C@@H]5CC[C@]43C)[C@H]12 | Active | 1130 | 1180 | 3900 |  |
| C=C(C)[C@@H]1CC[C@]2(C(=O)O)CC[C@]3(C)[C@H](CC[C@@H]4[C@@]5(C)CC[C@H](OC(=O)C(Cl)Cl)C(C)(C)[C@@H]5CC[C@]43C)[C@@H]12 |  |  | 4900 | 15900 |  |
| C=C(C)[C@@H]1CC[C@]2(C(=O)OCCOCCOCC[P+](c3ccccc3)(c3ccccc3)c3ccccc3)CC[C@]3(C)[C@H](CC[C@@H]4[C@@]5(C)CC[C@H](O)C(C)(C)[C@@H]5CC[C@]43C)[C@@H]12 | Active |  | 740 | 700 | Activity (Homo sapiens [3]): Active; inhibition (HCT-116 [4]): Dose-dependent effect; Activity (HCT-116 [5]): Active |
| C[C@H]1[C@H](C)CC[C@]2(C(=O)O)CC[C@]3(C)C(=CC[C@@H]4[C@@]5(C)CC[C@H](OC(=O)C(Cl)Cl)C(C)(C)[C@@H]5CC[C@]43C)[C@H]12 |  |  | > 10000 | > 20000 |  |
| C=C(C)[C@@H]1CC[C@]2(C(=O)OCCOCCOCC[P+](c3ccccc3)(c3ccccc3)c3ccccc3)CC[C@]3(C)[C@H](CC[C@@H]4[C@@]5(C)CC[C@H](OC(C)=O)C(C)(C)[C@@H]5CC[C@]43C)[C@@H]12 [listing 1 of 2 here] | Active |  |  |  | inhibition (HCT-116 [4]): Dose-dependent effect |
| C=C(C)[C@@H]1CC[C@]2(C(=O)OCCCC[P+](c3ccccc3)(c3ccccc3)c3ccccc3)CC[C@]3(C)[C@H](CC[C@@H]4[C@@]5(C)CC[C@H](OC(=O)C(Cl)Cl)C(C)(C)[C@@H]5CC[C@]43C)[C@@H]12 | Active | 1950 | 1260 | 800 |  |
| C=C(C)[C@@H]1CC[C@]2(C(=O)OCCOCCOCC[P+](c3ccccc3)(c3ccccc3)c3ccccc3)CC[C@]3(C)[C@H](CC[C@@H]4[C@@]5(C)CC[C@H](OC(C)=O)C(C)(C)[C@@H]5CC[C@]43C)[C@@H]12 [listing 2 of 2 here] |  |  |  |  | IC50 [2]: 1280 nM; IC50 (MCF7; mcf7): 1510 nM |
| C=C(C)[C@@H]1CC[C@]2(C(=O)OCCOCCOCC[P+](c3ccccc3)(c3ccccc3)c3ccccc3)CC[C@]3(C)[C@H](CC[C@@H]4[C@@]5(C)CC[C@H](OC(C)=O)C(C)(C)[C@@H]5CC[C@]43C)[C@@H]12.[Br-] |  |  | 980 | 850 | Activity (HCT-116 [6]): 29.9% |
| C=C(C)[C@@H]1CC[C@]2(C(=O)O)CC[C@]3(C)[C@H](CC[C@@H]4[C@@]5(C)CC[C@H](O)C(C)(C)[C@@H]5CC[C@]43C)[C@@H]12 [BETULINIC ACID] | inactive |  |  | > 25000 | Activity (Homo sapiens [7]): Active; Activity (RKO): Active; Activity (Homo sapiens [3]): inactive; Activity (Homo sapiens [8]): Active; inhibition (HCT-116 [9]): inactive; Activity (HCT-116 [10]): Active; Activity (HCT-116 [6]): 2.2%; Activity (HCT-116 [5]): inactive |
| C[C@H]1[C@H](C)CC[C@]2(C(=O)OCCCC[P+](c3ccccc3)(c3ccccc3)c3ccccc3)CC[C@]3(C)C(=CC[C@@H]4[C@@]5(C)CC[C@H](OC(=O)C(Cl)Cl)C(C)(C)[C@@H]5CC[C@]43C)[C@H]12 | Active | 1750 | 4400 | 2760 |  |
| C[C@H]1[C@H](C)CC[C@]2(C(=O)OCCOCCOCC[P+](c3ccccc3)(c3ccccc3)c3ccccc3)CC[C@]3(C)C(=CC[C@@H]4[C@@]5(C)CC[C@H](O)C(C)(C)[C@@H]5CC[C@]43C)[C@H]12 | Active |  | 810 | 1590 |  |
